Laboratory results: article PMC2174336 (The Journal of Cell Biology, 2001)
Blank lines part the entries; values can stand above or below the molecule they belong to. Bridges are numbered along the chain shown (N, C = ends). Where no end group is shown, it is not given here.

Tests used:
αMβ2 integrin [1] = test: LLG-C4-GST binding to immunocaptured αMβ2 integrin; conditions: integrin immunocaptured with MEM170 or OKM1
Method in brief: (§1)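 Integrins from buffy-coat lysate in 1% octylglucoside/1 mM MnCl2/TBS were captured for 2 h at 4°C on wells coated with subunit antibodies (MEM170, OKM1 or 2E7), then washed five times. Peptide–GST fusion or GST (10 μg/ml; 2 μg/well per legend) bound 1 h in 25 mM octylglucoside/TBS/1 mM MnCl2, ± EDTA. Detection by Eu3+-chelate-labelled anti-GST antibody fluorescence. Repeated three times.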

β2 integrin = test: LLG-C4-GST binding to integrin immunocaptured with β2 subunit antibody 2E7; conditions: β2 subunit antibody 2E7 used for immunocapture
Method in brief: as §1

αM subunit I domain = test: LLG-C4-GST binding to purified αM subunit I domain; conditions: LLG-C4-GST 10 μg/ml; for inhibition of LLG-C4-GST binding to the I domain: peptide 100 μM, triplicate wells
Method in brief: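 The αM I domain was expressed as a GST fusion in E. coli, purified on glutathione beads and released by thrombin cleavage; it was then coated on wells. Peptide–GST fusion or GST at the indicated concentrations (10 μg/ml in methods) was incubated 1 h in 25 mM octylglucoside/TBS/1 mM MnCl2. Bound protein was detected with Eu3+-labelled anti-GST antibodies. Triplicate wells, three experiments.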

THP-1 cells [2] = test: Inhibition of THP-1 cell adhesion to LLG-C4-GST or LLG-C4 substratum; format: cell-based
Method in brief: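 THP-1 cells were mixed in suspension with test peptides at the indicated final concentrations, or with 2.5 mM EDTA. They were then incubated 60 min in wells coated with peptide–GST fusion. Unbound cells were removed by PBS washing and bound cells quantitated by phosphatase assay. Mean of triplicate wells; repeated in two further experiments.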

[3] = tested on: αXβ2 integrin–transfected L cells; test: Binding of αXβ2 integrin-transfected L cells to LLG-C4-GST; format: cell-based, mouse; conditions: three experiments in triplicate wells
Method in brief: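 αXβ2-transfected mouse L cells were incubated in wells coated with peptide–GST fusion or GST (2 μg/well, BSA-blocked), 60 min at 37°C, 10^5 cells/well. The β2-blocking antibody 7E4 or EDTA served as competitors. After PBS washing, bound cells were read by phosphatase assay and given as percentage adhesion. Triplicate wells; three experiments.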

T cells = test: T cell binding to TNF-α-stimulated Eahy926 endothelial cell monolayer; format: cell-based; conditions: peptide 50 μM; 45 min; phosphatase assay; triplicate wells
Method in brief: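 Eahy926 endothelial cells were seeded at 5×10^4/well, grown 3 d, then stimulated 16 h with TNF-α (10 ng/ml). Blood T cells were isolated by Ficoll-Hypaque and nylon wool. T cells (1.5×10^5/well) were bound 30 min at 4°C then 15 min at 37°C, with test or control peptide at 50 μM. Unbound cells were removed by immersing the plate in PBS. Phosphatase assay; triplicate wells.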

THP-1 cells [4] = test: THP-1 adhesion to A2 domain-deleted von Willebrand factor; format: cell-based; conditions: phosphatase assay; triplicate wells
Method in brief: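 Wild-type or A2-domain-deleted recombinant von Willebrand factor was captured on wells coated with anti-von Willebrand factor antibody D′-D3. THP-1 cells were incubated with competitor peptides at the stated concentrations. Bound cells were read by phosphatase assay, expressed relative to wild-type von Willebrand factor binding (100%). Triplicate wells; similar in two further experiments.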

THP-1 cells [5] = test: THP-1 cell adhesion to von Willebrand factor; format: cell-based; conditions: data not shown
Method in brief: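 THP-1 cells were incubated 60 min at 37°C in wells coated with von Willebrand factor or fibronectin (2 μg per well, BSA-blocked), with test peptides at the indicated concentrations. Unbound cells were washed off with PBS and bound cells read by phosphatase assay. Triplicate wells.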

THP-1 cells [6] = test: THP-1 cell adhesion to immobilized peptides or GST fusion proteins; format: cell-based; conditions: 60 min; for THP-1 cell binding to substance coated on microtiter wells: phorbol ester–activated THP-1 cells, phosphatase assay
Method in brief: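 Proteins or synthetic peptides coated at 2 μg per well in TBS unless indicated; polymerised peptide made with 0.25% final glutaraldehyde. Wells blocked with 5% BSA and washed with PBS. Cells were preactivated for 30 min at room temperature in serum-free medium with 50 nM phorbol dibutyrate or 200 μM activating peptide. Then 10^5 cells/well were incubated 60 min at 37°C. Bound cells were read by cellular phosphatase assay.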

Jurkat cells = test: Jurkat cell adhesion to ICAM-1-Fc; format: cell-based
THP-1 cells [7] = test: THP-1 cell migration on fibrinogen-coated Transwell filters; format: cell-based; conditions: 200 μM; 8-μm Transwell; 10% serum; 18 h; n = 6
Method in brief: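 Both faces of 8-μm-pore Transwell filters were coated with fibrinogen or peptide–GST fusion (40 μg/ml; GST control) and blocked with 5% BSA. THP-1 cells (5×10^4) were placed in the upper chamber in 10% serum medium, ± test peptides at 200 μM; the lower chamber held the same medium. After 18 h at 37°C, filters were methanol-fixed and stained with 0.1% toluidine blue. Cells on the lower surface were counted microscopically.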

αMβ2 integrin [8] = test: Phage binding to purified αMβ2 integrin; conditions: phage-displayed peptide; data not shown
[9] = target: β2 integrins of THP-1 cells (adhesion to LLG-C4 substrata)
[10] = target: β2 integrins of THP-1 cells (adhesion to LLG-C4 substrata); remark: listed apart in the source

effect of EDTA on LLG-C4-GST binding to αMβ2 integrin (αMβ2 integrin [1]): inhibited the binding | effect of EDTA on LLG-C4-GST binding to integrin captured with 2E7 (β2 integrin): only partially inhibited | effect of EDTA on LLG-C4-GST binding to the I domain (αM subunit I domain; EDTA 2.5 mM): blocked the binding
Molecule: O=C(O)CN(CCN(CC(=O)O)CC(=O)O)CC(=O)O [EDTA]
effect of EDTA on THP-1 binding to LLG-C4-GST (THP-1 cells [2]; EDTA 2.5 mM, phorbol ester–activated cells): abolished the binding | binding of αXβ2-transfected L cells to LLG-C4-GST, effect of competitor [3]: inhibited

Molecule: ACDCRGDCFCG (also: bicyclic or more (positions not given here)) [RGD-4C]
effect on T cell binding to TNF-α–stimulated endothelial cells (T cells): no effect | effect on THP-1 adhesion to the A2-deleted von Willebrand factor (THP-1 cells [4]): blocked

Molecule: CAAGC (disulfide)
competition of THP-1 cell adhesion on LLG-C4-GST (in words) (THP-1 cells [2]; LLG-C4-GST substratum): only a weak competitor

Molecule: CLLGC (disulfide)
concentrations at which THP-1 cell adhesion on LLG-C4-GST was readily inhibited (THP-1 cells [2]; LLG-C4-GST substratum, phosphatase assay): ≥ 1 mM | inhibition of THP-1 binding to von Willebrand factor at 500 μM (THP-1 cells [5]): inhibited

Molecule: CPCFLLGCC (also: bicyclic or more (positions not given here)) [C(1-9;3-8)]
THP-1 cell binding to peptide cross-linked with glutaraldehyde (THP-1 cells [6]; peptide coated in presence of glutaraldehyde, 10^5 cells per well): inactive even after the cross-linking | THP-1 cell binding to substance coated on microtiter wells (THP-1 cells [6]): failed to bind | fold less active than C(1-8;3-9), THP-1 cell adhesion on LLG-C4-GST (THP-1 cells [2]; relative to C(1-8;3-9)): 20 fold | inhibition of Jurkat cell adhesion to ICAM-1-Fc (in words) (Jurkat cells): severalfold less active and had hardly any effect | effect on THP-1 cell migration on fibrinogen (THP-1 cells [7]): inhibited only partially

affinity to αMβ2 in phage-binding experiments in comparison to the other clones (αMβ2 integrin [8]): higher affinity
Molecule: CPCFLLGCC (also: bicyclic or more (positions not given here)) [LLG-C4]
THP-1 cell binding to substance coated on microtiter wells (THP-1 cells [6]): bound strongly

inhibition of LLG-C4-GST binding to the I domain (αM subunit I domain): blocked
Molecule: CPCFLLGCC [LLG-C4 (1)]

inhibition of LLG-C4-GST binding to the I domain (αM subunit I domain): did not inhibit
Molecule: CPCFLLGCC [LLG-C4 (2)]

inhibition of THP-1 cell adhesion on LLG-C4-GST (blocks m22 with m1) [9]: > 1 mM
Molecule: CLLGC (also: cyclic, type of ring not given here) [CLLGC peptide]

IC50 of inhibition of THP-1 cell adhesion on LLG-C4-GST (blocks m22 with m1) [10]: 20 µM
Molecule: CPCFLLGCC (disulfide 1-8, 3-9) [C(1-8;3-9) peptide]
